In data set [1] the test system is Rattus norvegicus. Put plainly: Toxicity in Sprague-Dawley rat assessed as change in gastrointestinal effects at 2000 mg/kg, po measured continuously for first 4 hrs followed by measured every hour for next 24 hrs and at 6 hrs intervals for following 48 hrs post dose. The format is organism-based. Particulars: in vivo. The gist of the method:
(§1)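 Followed OECD 425 in adult SD rats (180–220 g), three groups of six. Vehicle control received 0.5% CMC-Na orally; separate male and female groups received 2000 mg/kg orally. Endpoints observed: behaviour, breathing, cutaneous effects, sensory nervous system responses, gastrointestinal effects and deaths.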

In data set [2] the test system is Mus musculus. Kind of data set: Increase in ratio of 3,4-dihydroxyphenylacetic acid and 4-hydroxy-3-methoxyphenylacetic acid to dopamine level in Kunming mouse hypothalamus at 40 mg/kg, po treated for 7 days by HPLC-ECD analysis. The format is functional, organism-based. A digest of the protocol: (§2)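 Male Kunming mice (18–20 g) given vehicle or 40 mg/kg for 7 days, then killed by cervical dislocation. Frontal cortex, hippocampus, striatum, hypothalamus and thalamus dissected on ice, homogenized in ice-cold 0.2 M perchloric acid with 0.1 mM EDTA, centrifuged 15,000 rpm, 20 min, 4 °C. Supernatant analysed by HPLC-ECD at +0.50 V; phosphate/octanesulfonate mobile phase pH 3.0 with 12% methanol. Levels in ng/g, mean ± SEM.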

Data set [3] can be described thus: Drug metabolism in Sprague-Dawley rat urine assessed as 1-(5'-allyl-2'-hydroxy-6-((2S,3R,4S,5S,6R)-3,4,5-trihydroxy-6-(hydroxymethyl)tetrahydro-2H-pyran-2-yloxy)biphenyl-3-yl)prop-2-en-1-one formation at 100 mg/kg, po by UPLC-IT-TOF-MS analysis. Particulars: in vivo. The format is ADME, organism-based. A digest of the protocol: (§3)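 Male/unspecified SD rats (n = 6) housed individually in metabolic cages, dosed orally at 100.0 mg/kg; controls given 0.5% CMC-Na orally. Plasma, urine and faeces collected. LC-IT-TOF-MS on C18 column at 30 °C, formic acid (0.05%) water/acetonitrile gradient 5–100% B over 18 min, 0.2 mL/min; positive and negative ion modes with automatic MS/MS.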

Data set [4] is described as follows: Drug metabolism in Sprague-Dawley rat urine assessed as 2'-hydroxy-5'-(1-hydroxyallyl)-5-propylbiphenyl-2-yl hydrogen sulfate formation at 100 mg/kg, po by UPLC-IT-TOF-MS analysis. The format is ADME, organism-based. Particulars: in vivo. The gist of the method: as §3
Data set [5] in a line: Drug metabolism in Sprague-Dawley rat urine assessed as 5-allyl-5'-(1-hydroxyallyl)-2'-((2S,3R,4S,5S,6R)-3,4,5-trihydroxy-6-(hydroxymethyl)tetrahydro-2H-pyran-2-yloxy)biphenyl-2-yl hydrogen sulfate formation at 100 mg/kg, po by UPLC-IT-TOF-MS analysis. The format is ADME, organism-based. Particulars: in vivo. The gist of the method: as §3
Data set [6] can be described thus: Drug metabolism in Sprague-Dawley rat urine assessed as 5'-(1-hydroxyallyl)-5-propyl-2'-((2S,3R,4S,5S,6R)-3,4,5-trihydroxy-6-(hydroxymethyl)tetrahydro-2H-pyran-2-yloxy)biphenyl-2-yl hydrogen sulfate formation at 100 mg/kg, po by UPLC-IT-TOF-MS analysis. The format is ADME, organism-based. Particulars: in vivo. The gist of the method: as §3
The nature of data set [7]: Drug metabolism in Sprague-Dawley rat feces assessed as 5,5'-diallylbiphenyl-2,2'-diol formation at 100 mg/kg, po by UPLC-IT-TOF-MS analysis. The format is ADME, organism-based. Particulars: in vivo. The gist of the method:
(§4)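 Rats (n = 6) housed in metabolic cages received 100.0 mg/kg orally; controls received 0.5% CMC-Na. Plasma, urine and faeces were collected and analyzed by LC-IT-TOF-MS on a C18 column at 30 °C. Gradient 5–100% acetonitrile with 0.05% formic acid over 18 min at 0.2 mL/min; positive and negative ion MS/MS.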

Data set [8] relates to Rattus norvegicus. Put plainly: Toxicity in Sprague-Dawley rat assessed as death at 2000 mg/kg, po measured continuously for first 4 hrs followed by measured every hour for next 24 hrs and at 6 hrs intervals for following 48 hrs post dose. Particulars: in vivo. The format is organism-based. A digest of the protocol:
as §1

Data set [9] is described as follows: Drug metabolism in Sprague-Dawley rat feces assessed as (2S,3R,4S,5S,6R)-2-(5,5'-diallyl-2'-methoxybiphenyl-2-yloxy)-6-(hydroxymethyl)tetrahydro-2H-pyran-3,4,5-triol formation at 100 mg/kg, po by UPLC-IT-TOF-MS analysis. Particulars: in vivo. The format is ADME, organism-based. A digest of the protocol: as §4
Data set [10] can be described thus: Drug metabolism in Sprague-Dawley rat plasma assessed as 5-allyl-5'-(1-hydroxyallyl)-2'-((2S,3R,4S,5S,6R)-3,4,5-trihydroxy-6-(hydroxymethyl)tetrahydro-2H-pyran-2-yloxy)biphenyl-2-yl hydrogen sulfate formation at 100 mg/kg, po by UPLC-IT-TOF-MS analysis. The format is ADME, organism-based. Particulars: in vivo. The gist of the method: as §3
Data set [11] concerns Mus musculus. Put plainly: Effect on 5-hydroxytryptamine level in Kunming mouse hippocampus at 40 mg/kg, po treated for 7 days by HPLC-ECD analysis. The format is functional, organism-based. A digest of the protocol: as §2
The test system of data set [12] is Mus musculus. Put plainly: Effect on 5-hydroxytryptamine level in Kunming mouse frontal cortex at 40 mg/kg, po treated for 7 days by HPLC-ECD analysis. The format is functional, organism-based. A digest of the protocol:
as §2

The nature of data set [13]: Drug metabolism in Sprague-Dawley rat plasma assessed as 5,5'-diallylbiphenyl-2,2'-diol formation at 100 mg/kg, po by UPLC-IT-TOF-MS analysis. The format is ADME, organism-based. Particulars: in vivo. A digest of the protocol:
as §3

Data set [14] deals with Rattus norvegicus. Kind of data set: Toxicity in Sprague-Dawley rat assessed as change in behaviour at 2000 mg/kg, po measured continuously for first 4 hrs followed by measured every hour for next 24 hrs and at 6 hrs intervals for following 48 hrs post dose. The format is organism-based. Particulars: in vivo. A digest of the protocol:
as §1

The subject of data set [15] is Mus musculus. Put plainly: Increase in norepinephrine level in Kunming mouse hypothalamus at 40 mg/kg, po treated for 7 days by HPLC-ECD analysis. The format is functional, organism-based. The gist of the method: as §2
Data set [16] has as its system Rattus norvegicus. Put plainly: Toxicity in Sprague-Dawley rat assessed as ulceration at 2000 mg/kg, po measured over 4 hrs. The format is organism-based. Particulars: in vivo. The gist of the method: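 Acute oral toxicity run per OECD 425 in adult SD rats (180–220 g). Six animals per group: vehicle control (0.5% CMC-Na, oral), male rats and female rats each dosed orally at 2000 mg/kg. Animals were watched continuously for the first 4 h for behavior, breathing, cutaneous signs (irritation, ulceration, caustic injury, skin rashes), sensory nervous and gastrointestinal effects. Later checks were hourly for 24 h, then every 6 h for 48 h.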

Data set [17] can be described thus: Drug metabolism in Sprague-Dawley rat feces assessed as 5'-acryloyl-2'-hydroxy-5-propionylbiphenyl-2-yl hydrogen sulfate formation at 100 mg/kg, po by UPLC-IT-TOF-MS analysis. The format is ADME, organism-based. Particulars: in vivo. A digest of the protocol:
as §4

Data set [18] is described as follows: Drug metabolism in Sprague-Dawley rat plasma assessed as (2R,2'R,3S,3'S,4S,4'S,5R,5'R,6S,6'S)-6,6'-(5,5'-diallylbiphenyl-2,2'-diyl)bis(oxy)bis(2-(hydroxymethyl)tetrahydro-2H-pyran-3,4,5-triol) formation at 100 mg/kg, po by UPLC-IT-TOF-MS analysis. Particulars: in vivo. The format is ADME, organism-based. A digest of the protocol:
as §4

Data set [19] in a line: Drug metabolism in Sprague-Dawley rat feces assessed as 1-(2'-hydroxy-5'-(1-hydroxyallyl)-6-((2S,3R,4S,5S,6R)-3,4,5-trihydroxy-6-(hydroxymethyl)tetrahydro-2H-pyran-2-yloxy)biphenyl-3-yl)prop-2-en-1-one formation at 100 mg/kg, po by UPLC-IT-TOF-MS analysis. The format is ADME, organism-based. Particulars: in vivo. The gist of the method: as §4
Data set [20] can be described thus: Drug metabolism in Sprague-Dawley rat urine assessed as (2R,2'R,3S,3'S,4S,4'S,5R,5'R,6S,6'S)-6,6'-(5,5'-diallylbiphenyl-2,2'-diyl)bis(oxy)bis(2-(hydroxymethyl)tetrahydro-2H-pyran-3,4,5-triol) formation at 100 mg/kg, po by UPLC-IT-TOF-MS analysis. The format is ADME, organism-based. Particulars: in vivo. A digest of the protocol:
as §3

One molecule from ChEMBL document CHEMBL4270555, “Synthesis and biological evaluation of magnolol derivatives as melatonergic receptor agonists with potential use in depression” (Eur J Med Chem, 2018) can be followed below.

Active and inactive are the calls of the source. No cut-off for these calls is given here.

Consider `C=CCc1ccc(O)c(-c2cc(CC=C)ccc2O[C@@H]2O[C@H](CO)[C@@H](O)[C@H](O)[C@H]2O)c1`, for which the Activity entry in the data set on Rattus norvegicus [1], in the data set on Rattus norvegicus [8], with Rattus norvegicus [14] and with Rattus norvegicus [16] was “Non-Toxic” in each case. Also, the result in the data set with Mus musculus [2] and in the data set on Mus musculus [15] was Active. Moreover, the Drug metabolism entry in data set [3] is “Metabolite_Detected”; in data set [4], “Metabolite_Notdetected”; in data set [5] it was “Metabolite_Notdetected”; in data set [6] it was “Metabolite_Notdetected”; in [7] it was “Metabolite_Detected”; in [9] it was “Metabolite_Detected”. Moreover, the Drug metabolism result in data set [10] is on record as “Metabolite_Notdetected”; in data set [13], “Metabolite_Notdetected”; in data set [17], “Metabolite_Notdetected”; in data set [18] it was “Metabolite_Notdetected”; in [19] it was “Metabolite_Notdetected”; in data set [20] it was “Metabolite_Detected”. In addition, the outcome in the data set with Mus musculus [11] and with Mus musculus [12] was inactive.
